Screening data from PubChem BioAssay.
Rows were chosen to be rich in hits. Some 3.4% of all compounds tested hit in one or more screens of this group.
ERAP1 HTS inh – blocks human ERAP1 aminopeptidase activity; Q9NZ08; AID 652197; 0.15% of 340,000 active; inhibition, % at 10.7 µM; recombinant ERAP1, Leu-AMC fluorescence, 60 min;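 active = mean replicate inhibition of at least 30%, or all replicates individually reaching that 30% level; inactive = mean below 30% and not every replicate reaching it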
S100A4 MyoIIA – blocks human S100A4 binding to myosin IIA peptide; AID 652163; 0.14% of 360,000 active; S100A4/TAMRA-MyoIIA peptide fluorescence polarization; inhibition, % at 10.7 µM; P26447;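 active = mean inhibition of at least 70% across replicates, with every replicate also reaching that level; inconclusive = mean inhibition reaches 70% but some replicates fall short; inactive = mean inhibition below 70%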
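Material: S100A4 monomer (human). Medium: Calcium-containing HEPES buffer, pH 7.2. Probe or stimulus: labelled myosin peptide probe, 5 nM. Compound dosing: one concentration per compound. Timing: polarization read 5 min after assay mix addition, stable 5–60 min. Benchmarks: DMSO as neutral control, TFP as positive control.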
Ecoli rRNA inh – inhibits bacterial ribosomal RNA function over humanized ribosomes; E. coli WT GFP vs humanized-ribosome RFP mutants, fluorescence, 24 h; stronger effect = lower value; DMSO median 0, no signal -100; 1.6% of 350,000 active; GFP signal change (wild-type ribosome), % (concentration not given with the values);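 active = significant combined selectivity score with lowered wild-type GFP, culture density cut under 30%, mutant RFP and density less affected; inactive = any of these conditions unmet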
E-sel inducer – induces E-selectin expression in human endothelial cells | activation, % at 7.58 µM | 0.37% of 260,000 active | AID 686992 | HUVEC E-selectin immunofluorescence imaging; normalized: neutral wells 0, TNF-alpha wells 100;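 active = mean E-selectin-positive cell signal at least 10% of the positive control, reached in at least 60% of replicates, without over 20% cell loss; inconclusive = no rule given, readout overlaps actives, possibly toxicity-flagged; inactive = the rest, including those meeting only one limit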
Target sequence (P16581 whole entry, looked up): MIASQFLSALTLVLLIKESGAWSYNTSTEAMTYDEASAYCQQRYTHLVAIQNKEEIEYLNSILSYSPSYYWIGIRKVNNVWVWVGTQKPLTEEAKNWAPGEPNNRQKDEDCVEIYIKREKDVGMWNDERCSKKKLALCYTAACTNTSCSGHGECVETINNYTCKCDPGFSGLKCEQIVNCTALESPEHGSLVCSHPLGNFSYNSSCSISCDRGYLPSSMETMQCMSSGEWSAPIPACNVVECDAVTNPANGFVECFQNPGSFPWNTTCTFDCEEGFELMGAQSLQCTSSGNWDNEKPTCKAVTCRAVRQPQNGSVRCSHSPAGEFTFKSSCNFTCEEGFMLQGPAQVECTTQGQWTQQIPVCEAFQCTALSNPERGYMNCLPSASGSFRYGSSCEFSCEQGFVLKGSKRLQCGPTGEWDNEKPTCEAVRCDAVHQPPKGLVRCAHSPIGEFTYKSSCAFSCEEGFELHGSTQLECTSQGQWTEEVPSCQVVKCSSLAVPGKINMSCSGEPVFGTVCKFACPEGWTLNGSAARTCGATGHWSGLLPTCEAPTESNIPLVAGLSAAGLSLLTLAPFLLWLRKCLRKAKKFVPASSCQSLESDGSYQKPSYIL
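Test system: HUVEC | Signal: Immunofluorescence imaging | Read-out: Percent E-selectin-positive cells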
SIRT5 block – blocks human SIRT5 desuccinylation of peptide; inhibition, % at 15 µM; AID 652115; 1.1% of 330,000 active; Q9NXA8; Purified SirT5, succinyl-peptide AMC, trypsin-coupled fluorescence; in the data active = inhibition above about 15%; inconclusive = no clear call, values can overlap the other calls
AF4-AF9 inh – inhibitors of human MLL-AF4/AF9 interaction; 0.47% of 350,000 active; AlphaScreen, biotin-AF4 peptide binding to FLAG-AF9; P42568; inhibition, % at 10 µM;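 active = every replicate reaching a set inhibition limit, whatever the replicate mean, cut at about 25% in these data; inconclusive = mean inhibition reaches that limit but some replicates miss it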
Hits are given with their value; i = inactive; ? = inconclusive; nt = no result given; ! = not confirmed by another sample.

SMILES | ERAP1 HTS inh | S100A4 MyoIIA | Ecoli rRNA inh | E-sel inducer | SIRT5 block | AF4-AF9 inh
CCC(=O)N1C[C@H](C)[C@@H](OC)CN(C)C(=O)c2ccc(NC(=O)Nc3cccc(F)c3)cc2OC[C@H]1C | i | i | i | i | i | i
Cc1ccnn1CC(=O)N/N=C/c1c[nH]c2ccccc12 | i | i | -39 | nt | i | i
C[C@H](CO)N1C[C@H](C)[C@H](CN(C)C(=O)Nc2ccc(C(F)(F)F)cc2)Oc2ccc(NC(=O)Cn3cnnn3)cc2C1=O | i | i | i | i | nt | i
CNC(=O)C[C@@H]1CC[C@@H]2[C@H](COC[C@@H](O)CN2C(=O)c2ccc3c(c2)OCO3)O1 | i | i | i | i | i | i
O=C(Nc1nnc(S(=O)(=O)N2CCOCC2)s1)c1ccc(Cl)cc1 | i | i | i | i | i | i
O=C(NC1CCCCC1)N1CC(=O)N2[C@H](CO)[C@H](c3ccc(-c4cccc(F)c4)cc3)[C@H]2C1 | i | i | i | i | i | i
CO[C@H]1CN(C)C(=O)c2cc(NC(=O)C3CCOCC3)ccc2OC[C@@H](C)N(C(=O)c2ccccc2)C[C@@H]1C | nt | nt | i | i | nt | nt
COc1cccc(S(=O)(=O)N(C)C[C@@H]2Oc3cc(C4=CCCC4)ccc3S(=O)(=O)N([C@H](C)CO)C[C@@H]2C)c1 | i | i | i | i | i | i
COc1ccc(S(=O)(=O)N(C)C[C@H]2Oc3cc(C#CC4CCCC4)ccc3S(=O)(=O)N([C@@H](C)CO)C[C@@H]2C)cc1 | i | i | i | i | 25 | i
N=c1c(C(=O)NCCN2CCOCC2)cc2c(=O)n3ccccc3nc2n1CCc1ccccc1 | 50.9 | i | i | i | i | i
CC(C)Cn1c(N)c(C(=O)COC(=O)c2cccc(Cl)c2)c(=O)n(C)c1=O | i | i | -28 | nt | i | i
C[C@H]1CN([C@@H](C)CO)C(=O)c2cc(N(C)C)ccc2O[C@@H]1CN(C)Cc1ccc(C(=O)O)cc1 | nt | nt | i | i | nt | i
O=C(Nc1nnc(S(=O)(=O)Nc2ccccc2)s1)c1ccccc1Cl | i | i | i | i | i | i
COc1cccc(CN2CC3(CCN(CC4CC4)CC3)c3c([nH]c4cc(OC)ccc34)[C@H]2CO)c1 | nt | nt | i | i | i | i
O=C(Nc1ncccc1Cl)c1cc2ccccc2o1 | i | i | i | i | 20 | i
CNC[C@H]1Oc2ccc(NC(=O)Nc3ccc(C(F)(F)F)cc3)cc2CC(=O)N([C@@H](C)CO)C[C@H]1C | i | i | i | i | i | i
CC(=O)N(C)C[C@H]1Oc2cc(-c3cncnc3)ccc2S(=O)(=O)N([C@H](C)CO)C[C@H]1C | i | i | i | i | i | i
COc1cccc(-n2nnc3c(=O)n(CC(=O)NCC4CCCO4)cnc32)c1 (centres undefined) | i | i | i | i | 16 | i
O=C(c1ccccc1)N1CC2(C1)[C@H](c1ccccc1)[C@@H](CO)N2Cc1ccccn1 | i | 107 | i | i | i | i
Cc1ccccc1-c1ccc([C@H]2[C@H](CO)N3CCCCN(S(=O)(=O)c4ccc(F)cc4)C[C@@H]23)cc1 | nt | nt | i | i | 21.3 | nt
CC(=O)N1CC23C=CC(CC2CC12CCCCCC2)O3 (centres undefined) | i | i | i | 35.2 | i | i
Cc1ccc(CNC(=O)c2ccc(Br)o2)cc1 | i | i | -18 | nt | i | i
C[C@@H]1CCCCO[C@@H](CN(C)Cc2ccc(Cl)c(Cl)c2)[C@@H](C)CN([C@H](C)CO)C(=O)c2cc(NC(=O)CCCCCC(=O)Nc3ccccc3N)ccc2O1 | i | i | i | i | 23.6 | i
Cc1c(N=C2C=C(Br)C(=O)C(Br)=C2)c(=O)n(-c2ccccc2)n1C | i | i | i | nt | i | i
COc1cc(/C=N/NS(=O)(=O)c2ccc3ccccc3c2)ccc1OCc1ccc(C(=O)O)cc1 | i | i | -22.9 | i | i | i
SMILES | ERAP1 HTS inh | S100A4 MyoIIA | Ecoli rRNA inh | E-sel inducer | SIRT5 block | AF4-AF9 inh
COc1ccc(C(=O)Nc2ccccc2C(=O)O)cc1Cl | i | i | i | i | i | i
COc1cccc(CN2[C@@H](CO)[C@H](c3ccccc3)C23CN(C(=O)C2CCCC2)C3)c1 | i | i | i | nt | 26 | i
Cc1c(Cl)cccc1NC(=S)C(=C([O-])c1ccc(Cl)s1)[n+]1ccccc1 | i | i | -11.2 | i | nt | i
CO[C@H]1CN(C)C(=O)c2cccc(C#N)c2OC[C@H]2O[C@H](CC[C@@H]2OC)CCN(C)C(=O)[C@H]1C | i | i | i | i | 21 | i
O=C(NCCc1ccc(Cl)cc1Cl)c1ccc2nc[nH]c2c1 | i | i | i | nt | i | i
COc1ccc(-c2cnc3c(c2)C(=O)N([C@H](C)CO)C[C@H](C)[C@@H](CN(C)Cc2cccnc2)O3)cc1 | i | i | i | i | i | i
COCC(=O)Nc1ccc2c(c1)OC[C@@H](C)N(Cc1cccc(F)c1)C[C@H](C)[C@H](OC)CN(C)C2=O | i | i | i | i | i | i
C[C@@H]1CN([C@H](C)CO)C(=O)c2cc(/C=C/c3ccccc3)cnc2O[C@@H]1CN(C)C(=O)c1ccc(F)cc1 | i | i | i | i | i | i
Cc1cc(C)cc(OCc2ccc(C(=O)NN)o2)c1 | i | i | -23 | i | i | nt
C[C@@H]1CN([C@H](C)CO)C(=O)c2cc(-c3ccccc3F)cnc2O[C@@H]1CN(C)C(=O)C1CCC1 | i | i | i | i | i | i
COc1ccc(C(=O)Nc2ccncc2)c(OC)c1 | i | i | i | nt | i | i
COc1ccc(S(=O)(=O)N(C)C[C@H]2OCCCC[C@H](C)Oc3ccc(NS(=O)(=O)c4ccc(C)cc4)cc3C(=O)N([C@@H](C)CO)C[C@@H]2C)cc1 | i | i | i | i | 22 | i
C[C@@H]1CCCCO[C@@H](CN(C)Cc2ccc(C(F)(F)F)cc2)[C@@H](C)CN([C@@H](C)CO)C(=O)c2cc(NS(=O)(=O)c3cccs3)ccc2O1 | i | i | i | i | 19 | i
COc1ccc(S(=O)(=O)Nc2ccc3c(c2)C(=O)N([C@H](C)CO)C[C@@H](C)[C@H](CN(C)Cc2ccc(Cl)c(Cl)c2)O3)cc1 | i | i | i | 40 | i | i
CC(=O)N(c1ccccc1C)S(=O)(=O)c1ccc(Cl)cc1 | i | i | i | nt | nt | i
CCCCNc1c([N+](=O)[O-])c(=O)n(C)c2ccccc12 | i | i | i | 48 | i | i
CC(C)(C)C(=O)/C=c1\[nH]c(=O)/c(=C\c2ccc(C#N)cc2)s1 | nt | nt | nt | i | nt | nt
O=C(Nc1cccc(O)c1)c1cccc(C(=O)Nc2cccc(O)c2)c1 | nt | i | i | i | i | i
